PMC4506688 (Pharmacology Research & Perspectives, 2015)

Assays:
[1] = system: C8B4 murine microglia; assay: On cell polarization assay; type: cell-based; conditions: 1 μg/mL LPS, ligand at EC50 added 1 h after LPS, 24 h
Summary of the method: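 C8B4 microglia were seeded at 20,000 cells/well in DMEM with 10% FBS, then switched to 1% FBS the next day. On day 3, LPS was added (final 1 μg/mL), followed 1 h later by the test compound in LPS-containing medium. After 24 h, cells were given anti-CD16/32 or anti-CD206 antibody (2 μg/mL, 2 h), then a SULFO-TAG secondary (2 h). The electrochemiluminescence read-out was normalized to LPS control and analyzed by ANOVA.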

[2] = reported; ref Wohnsland and Faller [2001]; cited from earlier work
[3] = biological target: CB2 (Homo sapiens, UniProt P34972); assay: ACTOne cell-based cAMP assay in HEK-CNG+CB2 cells; conditions: HEK-CNG+CB2, control agonist
[4] = biological target: CB1 (Homo sapiens, UniProt P21554); assay: ACTOne cell-based cAMP assay in HEK-CNG+CB1 cells; conditions: HEK-CNG+CB1, control agonist
[5] = system: parental HEK-CNG cells; assay: ACTOne cell-based cAMP assay in parental HEK-CNG cells; parameters: species or system human

CB2, sequence (P34972 whole entry): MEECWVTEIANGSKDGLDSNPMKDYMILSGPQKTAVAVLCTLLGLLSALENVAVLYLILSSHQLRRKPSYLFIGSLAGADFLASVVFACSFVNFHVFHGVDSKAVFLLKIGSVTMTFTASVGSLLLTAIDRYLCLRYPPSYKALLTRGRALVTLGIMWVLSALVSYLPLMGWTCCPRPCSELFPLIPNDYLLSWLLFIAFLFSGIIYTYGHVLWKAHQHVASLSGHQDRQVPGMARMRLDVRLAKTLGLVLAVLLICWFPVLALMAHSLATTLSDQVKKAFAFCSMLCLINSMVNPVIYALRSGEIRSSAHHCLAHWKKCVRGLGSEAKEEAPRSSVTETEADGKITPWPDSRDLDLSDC
CB1, sequence (P21554 whole entry): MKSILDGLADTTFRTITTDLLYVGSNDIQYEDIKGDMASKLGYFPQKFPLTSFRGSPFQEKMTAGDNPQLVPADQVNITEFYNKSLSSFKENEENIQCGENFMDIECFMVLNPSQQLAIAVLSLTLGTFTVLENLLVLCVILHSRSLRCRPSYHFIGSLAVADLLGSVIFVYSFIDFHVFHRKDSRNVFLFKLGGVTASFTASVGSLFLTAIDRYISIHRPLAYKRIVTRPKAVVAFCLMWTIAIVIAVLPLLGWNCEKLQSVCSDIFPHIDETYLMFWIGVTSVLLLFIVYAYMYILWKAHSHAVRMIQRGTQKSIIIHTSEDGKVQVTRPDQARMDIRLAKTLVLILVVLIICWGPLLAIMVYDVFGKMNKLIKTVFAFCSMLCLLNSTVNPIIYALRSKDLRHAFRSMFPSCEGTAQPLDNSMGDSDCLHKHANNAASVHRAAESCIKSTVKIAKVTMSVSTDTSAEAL

Compound | CD16/32 (M1 marker) expression compared to LPS control [1] | CD206 (M2 marker) expression compared to LPS control [1] | further results
CCCCCCC(C)(C)c1cc(OC)c([C@@H]2C=C(CO)[C@@H]3C[C@H]2C3(C)C)c(OC)c1 [HU 308] | only HU 308 did so significantly (P < 0.001) | significantly decreased CD206 | 
CN1C(C(=O)Nc2ccccn2)=C(O)c2ccccc2S1(=O)=O [piroxicam] |  |  | Absorbed in humans [2]: 90–100%
CCCC(C)(C)c1ccc2c(c1)OC(C)(C)[C@@H]1CC=C(C)C[C@@H]21 [JWH 133] | decreased CD16/32 expression compared to LPS controls | significantly decreased CD206 | 
CCCCCCC(C)(C)c1ccc([C@@H]2C[C@H](O)CC[C@H]2CCCO)c(O)c1 [CP 55,940, 2-[(1R,2R,5R)-5-hydroxy-2-(3-hydroxypropyl)cyclohexyl]-5-(2-methyloctan-2-yl)phenol] |  |  | Average reduction in cAMP response [3]: 90%; Average reduction in cAMP response [4]: 90%; Change in cAMP-driven fluorescence / cAMP response [5]: no response was observed
SR 144528 | also decreased CD16/32 expression in comparison to LPS control | significantly increased CD206 | 
